Measurements taken from ChEMBL document CHEMBL1156133, “Losartan-antioxidant hybrids: novel molecules for the prevention of hypertension-induced cardiovascular damage” (J Med Chem, 2009).
Values belong to the compound of their own block, whether it stands above or below them. Active and inactive are the calls of the source. The rule behind the calls is not given here.

Key:
[1] = Antioxidant activity assessed as inhibition of oxidation of chromogen (ABTS) measured per mmol/L of product by total antioxidant assay; assay type: functional
Method in brief: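 Total antioxidant status kit: inhibition of ABTS oxidation by metmyoglobin and hydrogen peroxide, followed at 600 nm absorbance; antioxidant ability proportional to absorbance reduction, expressed as mM. Compounds tested at 1 mmol/L.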

VSMC = test: Displacement of [125I]angiotensin II from angiotensin 2 receptor in Wistar rat VSMC cells by gamma-counter; assay type: cell-based; set-up: concentration or dose not given beside the values
Method in brief: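 Rat aortic VSMC (collagenase-derived primary cultures, passages 3-5) resuspended in Tris-glucose-NaCl buffer pH 7.4 at 0.5 μg/μL protein; 125 μg protein incubated 45 min with 0.15 nM 125I-angiotensin II plus compound. Bound separated by centrifugation, pellet washed with cold 0.15 M NaCl, gamma counted; nonspecific binding with 10^-4 M angiotensin II.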

Rattus norvegicus [2] = test: Plasma concentration in po dosed Wistar rat assessed as EXP-3174 level after 4 weeks; assay type: ADME, organism-based; settings: in vivo, 672 h
Method in brief: (§1)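 Separate groups of Wistar rats dosed in drinking water for 4 weeks (n = 4-6 per group), then sacrificed and plasma analyzed by HPLC-MS/MS (triple quadrupole, electrospray), isocratic MeOH/water with 0.1% formic acid, 40 °C. Two plasma samples per animal; mean ± SEM.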

Rattus norvegicus [3] = test: Plasma concentration in po dosed Wistar rat assessed as losartan level after 4 weeks; assay type: ADME, organism-based; settings: in vivo, 672 h; method in brief: as §1
Rattus norvegicus [4] = test: Antihypertensive activity in L-NAME-induced Wistar rat assessed as decrease in blood Na+ level at 28 mg/kg/day, po for last 4 weeks measured after 8 weeks; assay type: functional
Method in brief: (§2)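 Two-month-old male Wistar rats given L-NAME in drinking water (20 mg/kg/day) for 8 weeks. From week 4, treatment is given daily in drinking water during 12.00–18.00 h, at the dose stated in the line. Ten rats per group. Sacrificed under halothane between 9.00 and 10.00 h. Serum is measured on an automatic analyzer. Mean ± SEM, nonparametric statistics.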

Rattus norvegicus [5] = test: Antihypertensive activity in L-NAME-induced Wistar rat assessed as decrease in blood AST level at 28 mg/kg/day, po for last 4 weeks measured after 8 weeks; assay type: functional; method in brief: as §2
Rattus norvegicus [6] = test: Antihypertensive activity in Wistar rat assessed as normalization of L-NAME-induced heart weight at 28 mg/kg/day, po for 4 weeks in presence of L-NAME; assay type: functional, organism-based
Method in brief: (§3)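 L-NAME (20 mg/kg/day, drinking water, 8 weeks) hypertensive two-month-old male Wistar rats; treatments in drinking water daily for the last 4 weeks. Systolic pressure by tail-cuff in conscious animals. At sacrifice heart weighed (corrected to body weight); aortic rings from descending thoracic aorta, formaldehyde-flushed, media thickness by planimetry. Mean ± SEM of 10 rats.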

Rattus norvegicus [7] = test: Antihypertensive activity in L-NAME-induced Wistar rat assessed as decrease in blood cholesterol level at 28 mg/kg/day, po for last 4 weeks measured after 8 weeks; assay type: functional; method in brief: as §2
Rattus norvegicus [8] = test: Antihypertensive activity in Wistar rat assessed as normalization of L-NAME-induced HNE-lysine accumulation in vessel walls at 28 mg/kg/day, po for 4 weeks in presence of losartan; assay type: functional, organism-based
Method in brief: (§4)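 Male Wistar rats on L-NAME in drinking water (20 mg/kg/day) for 8 weeks, treatments in drinking water for the last 4 weeks. Thoracic aorta lysates run on SDS-PAGE and Western blotted for collagen type I, fibronectin or HNE-lysine, with β-tubulin as loading control; ECL detection, densitometry. Expressed as percent of basal; mean ± SEM of 10 experiments.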

Rattus norvegicus [9] = test: Antihypertensive activity in Wistar rat assessed as normalization of L-NAME-induced systolic blood pressure at 28 mg/kg/day, po for 4 weeks; assay type: functional, organism-based; settings: Artery; method in brief: as §3
Rattus norvegicus [10] = test: Antihypertensive activity in L-NAME-induced Wistar rat assessed as decrease in blood glucose level at 28 mg/kg/day, po for last 4 weeks measured after 8 weeks; assay type: functional; method in brief: as §2
Rattus norvegicus [11] = test: Antihypertensive activity in L-NAME-induced Wistar rat assessed as decrease in blood calcium level at 28 mg/kg/day, po for last 4 weeks measured after 8 weeks; assay type: functional; method in brief: as §2
Rattus norvegicus [12] = test: Antihypertensive activity in Wistar rat assessed as normalization of L-NAME-induced heart weight at 20 mg/kg/day, po for 4 weeks in presence of L-NAME; assay type: functional, organism-based; settings: 28 mg/kg, in the assay text read “28 mg/kg/day” for “20 mg/kg/day”; method in brief: as §3
Rattus norvegicus [13] = test: Antihypertensive activity in L-NAME-induced Wistar rat assessed as decrease in blood ALT level at 28 mg/kg/day, po for last 4 weeks measured after 8 weeks; assay type: functional; method in brief: as §2
Rattus norvegicus [14] = test: Antihypertensive activity in L-NAME-induced Wistar rat assessed as decrease in blood […] level at 28 mg/kg/day, po for last 4 weeks measured after 8 weeks; assay type: functional; method in brief: as §2
Rattus norvegicus [15] = test: Antihypertensive activity in L-NAME-induced Wistar rat assessed as decrease in blood creatinine level at 28 mg/kg/day, po for last 4 weeks measured after 8 weeks; assay type: functional; method in brief: as §2
Rattus norvegicus [16] = test: Antihypertensive activity in L-NAME-induced Wistar rat assessed as decrease in blood triglyceride level at 28 mg/kg/day, po for last 4 weeks measured after 8 weeks; assay type: functional; method in brief: as §2
Rattus norvegicus [17] = test: Antihypertensive activity in Wistar rat assessed as normalization of L-NAME-induced collagen 1 level in vessel walls at 28 mg/kg/day, po for 4 weeks in presence of losartan; assay type: functional, organism-based; method in brief: as §4
Rattus norvegicus [18] = test: Plasma concentration in po dosed Wistar rat assessed as 3-(3,4-Dihydroxy-phenyl)propionic Acid 2-butyl-5-chloro-3-[2'-(2H-tetrazol-5-yl)-biphenyl-4-ylmethyl]-3H-imidazol-4-ylmethylester level after 4 weeks; assay type: ADME, organism-based; settings: in vivo, 672 h; method in brief: as §1
Rattus norvegicus [19] = test: Antihypertensive activity in Wistar rat assessed as normalization of L-NAME-induced aorta thickness at 10 mg/kg/day, po for 4 weeks; assay type: functional, organism-based; method in brief: as §3
Rattus norvegicus [20] = test: Antihypertensive activity in Wistar rat assessed as normalization of L-NAME-induced fibronectin content in vessel walls at 28 mg/kg/day, po for 4 weeks in presence of losartan; assay type: functional, organism-based; method in brief: as §4
[21] = Solubility in water assessed as nonhydrolzed drug level after 2 days; assay type: physicochemical; settings: read-out: Activity
Rattus norvegicus [22] = test: Antihypertensive activity in L-NAME-induced Wistar rat assessed as decrease in blood protein level at 28 mg/kg/day, po for last 4 weeks measured after 8 weeks; assay type: functional; method in brief: as §2
Rattus norvegicus [23] = test: Antihypertensive activity in L-NAME-induced Wistar rat assessed as decrease in blood LDH level at 28 mg/kg/day, po for last 4 weeks measured after 8 weeks; assay type: functional; method in brief: as §2
Rattus norvegicus [24] = test: Antihypertensive activity in L-NAME-induced Wistar rat assessed as decrease in blood urea level at 28 mg/kg/day, po for last 4 weeks measured after 8 weeks; assay type: functional; method in brief: as §2

Compound: CCCCc1ncc(COC(=O)C2(C)CCc3c(C)c(O)c(C)c(C)c3O2)n1Cc1ccc(-c2ccccc2-c2nnn[nH]2)cc1 (stereo not drawn)
Activity [1]: 0.27 mmol/L
Activity (VSMC): 65%

Compound: CCCCc1ncc(COC(=O)Cc2cc(C(C)(C)C)c(O)c(C(C)(C)C)c2)n1Cc1ccc(-c2ccccc2-c2nnn[nH]2)cc1
Activity [1]: 0.24 mmol/L
Activity (VSMC): 77%

Compound: CCCCc1nc(Cl)c(COC(=O)C2(C)CCc3c(C)c(O)c(C)c(C)c3O2)n1Cc1ccc(-c2ccccc2-c2nnn[nH]2)cc1 (stereo not drawn)
Activity [1]: 0.25 mmol/L
Activity (VSMC): 68%

concentration (Rattus norvegicus [2]): 39 nM
concentration (Rattus norvegicus [3]): 24.4 nM
Compound: CCCCc1nc(Cl)c(CO)n1Cc1ccc(-c2ccccc2-c2nn[nH]n2)cc1 [LOSARTAN]

concentration (Rattus norvegicus [2]): 13 nM
concentration (Rattus norvegicus [3]): 8 nM
concentration (Rattus norvegicus [18]): 171 nM
remaining at 48 h [21]: 95.9%
Compound: CCCCc1nc(Cl)c(COC(=O)CCc2ccc(O)c(O)c2)n1Cc1ccc(-c2ccccc2-c2nnn[nH]2)cc1
Activity (Rattus norvegicus [4]): 151 mmol/L
Activity (Rattus norvegicus [5]): 83 IU/L
Activity (Rattus norvegicus [6]): Active
Activity [1]: 0.31 mmol/L
Activity (Rattus norvegicus [7]): 52 mg/dL
Activity (Rattus norvegicus [8]): Active
Activity (Rattus norvegicus [9]): Active
Activity (Rattus norvegicus [10]): 154 mg/dL
Activity (Rattus norvegicus [11]): 8.6 mg/dL
Activity (Rattus norvegicus [12]): Active
Activity (Rattus norvegicus [13]): 24 IU/L
Activity (Rattus norvegicus [14]): 4.6 mmol/L
Activity (Rattus norvegicus [15]): 0.42 mg/dL
Activity (Rattus norvegicus [16]): 52 mg/dL
Activity (Rattus norvegicus [17]): Active
Activity (VSMC): 59%
Activity (Rattus norvegicus [19]): inactive
Activity (Rattus norvegicus [20]): Active
Activity (Rattus norvegicus [22]): 4.5 g/dL
Activity (Rattus norvegicus [23]): 561 IU/L
Activity (Rattus norvegicus [24]): 24 mg/dL
